ChEMBL document CHEMBL4270654, “Identification of DK419, a potent inhibitor of Wnt/β-catenin signaling and colorectal cancer growth” (Bioorg Med Chem, 2018)
Calls of active or inactive are those of the source. The rule behind the calls is not given here.

What was measured:
[1] = Inhibition of Wnt3A-stimulated Wnt/beta-catenin pathway in HEK293 cells transfected with p8xTOPFlash, Renilla luciferase plasmid pRL-TK and pLKO.1 after 6 hrs by Dual topflash luciferase reporter assay; assay type: cell-based; settings: Homo sapiens, HEK293, 6 h
Method in brief: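 HEK293 cells stably carrying p8xTOPFlash, pRL-TK and pLKO.1 were grown overnight to confluence in MEM/10% FBS with 1 μg/ml puromycin. Wnt-3A conditioned medium (from L Wnt-3A cells) containing compound (0.04–10 μM) or DMSO was added for 6 h. Dual-luciferase was read, with the Wnt3A+DMSO signal set as 100%.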

[2] = species on record: Homo sapiens; assay: Inhibition of Wnt/beta-catenin signaling pathway in human HCT116 cells cytosol lysate harboring beta-catenin mutation assessed as reduction in Axin2 protein expression at 5 uM after 18 hrs by Western blot analysis; assay type: cell-based
Method in brief: (§1)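 CCRC240, HCT116 or SW480 cells were grown to 50–70% confluency and exposed 18 h to 5 μM compound in DMSO. Whole-cell lysates were blotted for c-Myc, cyclin D1 and survivin. Hypotonic cytosolic fractions, syringe-dispersed and centrifuged 120 min, were blotted for β-catenin and Axin2. β-Actin served as loading control.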

[3] = species on record: Homo sapiens; assay: Inhibition of Wnt/beta-catenin signaling pathway in human HCT116 cells cytosol lysate harboring beta-catenin mutation assessed as reduction in beta-catenin protein expression at 5 uM after 18 hrs by Western blot analysis; assay type: cell-based; method in brief: as §1
[4] = species on record: Homo sapiens; assay: Inhibition of Wnt/beta-catenin signaling pathway in human HCT116 whole cell lysate harboring beta-catenin mutation assessed as reduction in c-Myc protein expression at 5 uM after 18 hrs by Western blot analysis; method in brief: as §1
[5] = species on record: Homo sapiens; assay: Inhibition of Wnt/beta-catenin signaling pathway in human HCT116 whole cell lysate harboring beta-catenin mutation assessed as reduction in cyclin D1 protein expression at 5 uM after 18 hrs by Western blot analysis; method in brief: as §1
[6] = species on record: Homo sapiens; assay: Inhibition of Wnt/beta-catenin signaling pathway in human HCT116 whole cell lysate harboring beta-catenin mutation assessed as reduction in survivin protein expression at 5 uM after 18 hrs by Western blot analysis; method in brief: as §1
[7] = species on record: Homo sapiens; assay: Inhibition of Wnt/beta-catenin signaling pathway in human SW480 cells cytosol lysate harboring APC mutation assessed as reduction in Axin2 protein expression at 5 uM after 18 hrs by Western blot analysis; assay type: cell-based; method in brief: as §1
[8] = species on record: Homo sapiens; assay: Inhibition of Wnt/beta-catenin signaling pathway in human SW480 cells cytosol lysate harboring APC mutation assessed as reduction in beta-catenin protein expression at 5 uM after 18 hrs by Western blot analysis; assay type: cell-based; method in brief: as §1
[9] = species on record: Homo sapiens; assay: Inhibition of Wnt/beta-catenin signaling pathway in human SW480 whole cell lysate harboring APC mutation assessed as reduction in c-Myc protein expression at 5 uM after 18 hrs by Western blot analysis; method in brief: as §1
[10] = species on record: Homo sapiens; assay: Inhibition of Wnt/beta-catenin signaling pathway in human SW480 whole cell lysate harboring APC mutation assessed as reduction in cyclin D1 protein expression at 5 uM after 18 hrs by Western blot analysis; method in brief: as §1
[11] = species on record: Homo sapiens; assay: Inhibition of Wnt/beta-catenin signaling pathway in human SW480 whole cell lysate harboring APC mutation assessed as reduction in survivin protein expression at 5 uM after 18 hrs by Western blot analysis; method in brief: as §1
[12] = species on record: Homo sapiens; assay: Inhibition of Wnt/beta-catenin signaling pathway in human CRC240 cells cytosol lysate assessed as reduction in Axin2 protein expression at 5 uM after 18 hrs by Western blot analysis; assay type: cell-based; method in brief: as §1
[13] = species on record: Homo sapiens; assay: Inhibition of Wnt/beta-catenin signaling pathway in human CRC240 cells cytosol lysate assessed as reduction in beta-catenin protein expression at 5 uM after 18 hrs by Western blot analysis; assay type: cell-based; method in brief: as §1
[14] = species on record: Homo sapiens; assay: Inhibition of Wnt/beta-catenin signaling pathway in human CRC240 whole cell lysate assessed as reduction in c-Myc protein expression at 5 uM after 18 hrs by Western blot analysis; method in brief: as §1
[15] = species on record: Homo sapiens; assay: Inhibition of Wnt/beta-catenin signaling pathway in human CRC240 whole cell lysate assessed as reduction in cyclin D1 protein expression at 5 uM after 18 hrs by Western blot analysis; method in brief: as §1
[16] = species on record: Homo sapiens; assay: Inhibition of Wnt/beta-catenin signaling pathway in human CRC240 whole cell lysate assessed as reduction in survivin protein expression at 5 uM after 18 hrs by Western blot analysis; method in brief: as §1
[17] = target: AMP-activated protein kinase, AMPK (Homo sapiens) (UniProt P54646+O43741+P54619+Q9UGJ0+Q9Y478+Q13131+Q9UGI9); assay: Induction of AMPK phosphorylation in human CCD-841-CoN cells at 0.1 to 10 uM after 2 hrs by Western blot analysis; assay type: cell-based
Method in brief: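 Colonic epithelial CCD841Co cells were seeded at 0.27 million per well on poly-D-lysine-coated wells and attached overnight. Medium was then switched to glucose-free DMEM with 2 mM pyruvate and 2 mM glutamine containing compound or DMSO. Whole-cell lysates were immunoblotted for phospho-Thr172 AMPK and total AMPK, with β-actin as loading control. Methods give 30 min exposure; legend gives 2 h.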

[18] = test system: Mus musculus; assay: Time at which plasma concentration stays above in vitro IC50 for inhibition of Wnt3A-stimulated Wnt/beta-catenin pathway in HEK293 cells in NOD/SCID mouse at 1 mg/kg, po by LC-MS/MS analysis; assay type: organism-based; settings: in vivo
Method in brief: (§2)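 NOD/SCID mice (n = 4) received a single oral dose of 1 mg/kg from a 0.2 mg/mL solution in 10% NMP/90% PEG300. Serial tail-vein blood was taken from pre-dose to 72 h and plasma kept at −80 °C. Samples were extracted with ethyl acetate against an internal standard and run on LC/MS/MS (MRM 405.8/218.9). The calibration range was 2.4–1000 ng/mL in plasma.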

[19] = test system: SW948; assay: Antiproliferative activity against human SW948 cells after 72 hrs by colorimetric MTS assay; assay type: functional, cell-based; settings: SW948, 72 h
Method in brief: (§3)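 Cells plated at 5000 per well in their own media (Leibovitz's for SW948; McCoy's 5A for HT-29/HCT116; MEM for SW480; RPMI for CRC240/DLD-1) with 10% FBS. Exposed 72 h to compound, 0.001–10 μM or 0.04–10 μM, then colorimetric MTS read-out. […] CRC240 is a patient-derived xenograft line.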

[20] = test system: HT-29; assay: Antiproliferative activity against human HT-29 cells after 72 hrs by colorimetric MTS assay; assay type: functional, cell-based; settings: HT-29, 72 h; method in brief: as §3
[21] = test system: HCT-116; assay: Antiproliferative activity against human HCT116 cells after 72 hrs by colorimetric MTS assay; assay type: functional, cell-based; settings: HCT-116, 72 h; method in brief: as §3
[22] = Antiproliferative activity against human CRC240 cells after 72 hrs by colorimetric MTS assay; assay type: functional, cell-based; method in brief: as §3
[23] = test system: SW480; assay: Antiproliferative activity against human SW480 cells after 72 hrs by colorimetric MTS assay; assay type: functional, cell-based; settings: SW480, 72 h; method in brief: as §3
[24] = test system: DLD-1; assay: Antiproliferative activity against human DLD1 cells after 72 hrs by colorimetric MTS assay; assay type: functional, cell-based; settings: DLD-1, 72 h; method in brief: as §3
[25] = test system: Mus musculus; assay: Dose normalized AUC (0 to infinity) in NOD/SCID mouse at 1 mg/kg, po by LC-MS/MS-based compartmental first order extravascular input, first order elimination analysis; assay type: ADME, organism-based; settings: in vivo
[26] = Apparent oral volume of distribution in NOD/SCID mouse at 1 mg/kg by LC-MS/MS-based compartmental first order extravascular input, first order elimination analysis; assay type: ADME, organism-based; settings: in vivo
[27] = test system: Mus musculus; assay: Apparent clearance in NOD/SCID mouse at 1 mg/kg, po by LC-MS/MS-based compartmental first order extravascular input, first order elimination analysis; assay type: ADME, organism-based; settings: in vivo
[28] = test system: Mus musculus; assay: Dose normalized AUC (0 to infinity) in NOD/SCID mouse at 1 mg/kg, po by LC-MS/MS-based non-compartmental extravascular input analysis; assay type: ADME, organism-based; settings: in vivo
[29] = AUC (0 to 72 hrs) in NOD/SCID mouse at 1 mg/kg, po by LC-MS/MS-based non-compartmental extravascular input analysis; assay type: ADME, organism-based; design: dose 1 mg/kg, time < 72 hr, route oral; settings: in vivo
[30] = test system: Mus musculus; assay: Apparent volume of distribution in NOD/SCID mouse at 1 mg/kg, po by LC-MS/MS-based non-compartmental extravascular input analysis; assay type: ADME, organism-based; settings: in vivo
[31] = test system: Mus musculus; assay: Apparent clearance in NOD/SCID mouse at 1 mg/kg, po by LC-MS/MS-based non-compartmental extravascular input analysis; assay type: ADME, organism-based; settings: in vivo
[32] = test system: Mus musculus; assay: Toxicity in NOD/SCID mouse xenografted with human CRC240 cells assessed as change in body weight at 1 mg/kg, po administered 11 days and measured on day 4, 8 during compound dosing and day 11 post last dose; assay type: organism-based; settings: in vivo, 264 h
Method in brief: (§4)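 Minced CRC240 PDX tissue (150 mg/ml in PBS, 200 μl) implanted in flanks of NOD/SCID mice. At about 100 mm3 tumours, mice randomized and dosed orally once daily for 11 days. Vehicle: 10% 1-methyl-2-pyrrolidinone/90% PEG300, with dosing suspensions or solutions at […] or 0.2 mg/ml. Tumour size and body weight recorded on days 0, 4, 8 and 11. n = 3, two-tailed t-test versus vehicle.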

[33] = test system: Homo sapiens; assay: Antitumor activity against human CRC240 cells xenografted in NOD/SCID mouse at 1 mg/kg, po administered 11 days and measured on day 4, 8 during compound dosing and day 11 post last dose; assay type: functional, organism-based; method in brief: as §4
[34] = test system: Mus musculus; assay: In vivo inhibition of Wnt/beta-catenin signaling pathway in NOD/SCID mouse xenografted with human CRC240 cells assessed as reduction in Axin2 protein expression at 1 mg/kg, po administered 11 days by Western blot method; assay type: functional, organism-based
Method in brief: (§5)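 CRC240 PDX tumours were taken from NOD/SCID mice the day after 11 days of once-daily oral dosing (1 mg/kg, in 10% NMP/90% PEG300). Tumours were lysed in RIPA buffer and immunoblotted for Axin2, survivin and c-Myc. Bands were normalized to β-actin, n = 3, two-tailed t-test versus vehicle.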

[35] = test system: Mus musculus; assay: In vivo inhibition of Wnt/beta-catenin signaling pathway in NOD/SCID mouse xenografted with human CRC240 cells assessed as reduction in survivin protein expression at 1 mg/kg, po administered 11 days by Western blot method; assay type: functional, organism-based; method in brief: as §5
[36] = test system: Mus musculus; assay: In vivo inhibition of Wnt/beta-catenin signaling pathway in NOD/SCID mouse xenografted with human CRC240 cells assessed as reduction in c-Myc protein expression at 1 mg/kg, po administered 11 days by Western blot method; assay type: functional, organism-based; method in brief: as §5
[37] = target: Frizzled-1 (Homo sapiens) (UniProt Q9UP38); assay: Induction of GFP-tagged Fzd1 (unknown origin) internalization expressed in human U2OS cells at 12.5 after 6 hrs by confocal microscopic method; assay type: functional, cell-based
Chain of Frizzled-1 (Homo sapiens) (Q9UP38 70-647 limits assumed): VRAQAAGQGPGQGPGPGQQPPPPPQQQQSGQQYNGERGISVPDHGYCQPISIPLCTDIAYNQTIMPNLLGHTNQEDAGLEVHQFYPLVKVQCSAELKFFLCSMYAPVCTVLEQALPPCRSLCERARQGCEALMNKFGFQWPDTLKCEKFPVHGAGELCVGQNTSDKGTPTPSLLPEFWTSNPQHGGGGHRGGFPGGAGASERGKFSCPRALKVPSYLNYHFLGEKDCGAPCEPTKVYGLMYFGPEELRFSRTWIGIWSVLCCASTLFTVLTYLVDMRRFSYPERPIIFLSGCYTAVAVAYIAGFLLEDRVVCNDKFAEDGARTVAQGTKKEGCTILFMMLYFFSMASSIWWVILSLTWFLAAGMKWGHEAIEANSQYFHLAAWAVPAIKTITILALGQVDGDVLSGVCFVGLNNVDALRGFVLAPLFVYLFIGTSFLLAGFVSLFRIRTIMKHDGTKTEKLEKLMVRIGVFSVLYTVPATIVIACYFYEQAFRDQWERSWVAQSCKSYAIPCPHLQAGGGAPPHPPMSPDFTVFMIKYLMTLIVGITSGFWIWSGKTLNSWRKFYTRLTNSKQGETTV
Method in brief: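 U2OS cells stably expressing Fzd1-GFP were grown 24 h in confocal dishes and then treated 6 h at 37 °C with 12.5 μM compound, DMSO as control. Cells were fixed in 4% paraformaldehyde and imaged by confocal microscopy (488 nm excitation). Internalization was scored as intracellular green punctate vesicles.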

[38] = test system: CCD-841CoN; assay: Stimulation of mitochondrial respiration in human CCD-841-CoN cells assessed as increase in oxygen consumption rate at 1 uM in presence of rotenone and […] antimycin A by polarographic analysis; assay type: functional, cell-based
Method in brief: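 CCD841Co cells were plated at 8000 per well and attached overnight. OCR was measured on a Seahorse XFp analyzer under basal conditions after 1 μM compound or DMSO was added. This was followed by 1 μM oligomycin, 1 μM FCCP, then 0.5 μM rotenone plus antimycin A (Mito Stress Test). Data given as mean ± SD, n = 2.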

[39] = test system: Mus musculus; assay: Time at which plasma concentration stays above in vitro IC50 for antiproliferative activity against human CRC240 cells in NOD/SCID mouse at 1 mg/kg, po by LC-MS/MS analysis; assay type: organism-based; settings: in vivo; method in brief: as §2
[40] = test system: CCD-841CoN; assay: Stimulation of mitochondrial respiration in human CCD-841-CoN cells assessed as increase in oxygen consumption rate at 1 uM under basal conditions by polarographic analysis

- IC50 [1]: 190 nM
- inhibition [4]: Active
- inhibition [5]: Active
- inhibition [9]: Active
- inhibition [10]: Active
- inhibition [14]: Active
- inhibition [15]: Active
- Activity [17]: Active
- Time [18]: 24 h
- IC50 [19]: 70 nM
- IC50 [20]: 120 nM
- IC50 [21]: 280 nM
- IC50 [23]: 330 nM
- IC50 [24]: 360 nM
- AUC/dose [25]: 16.3 µg·h/mL
- Vd/F [26]: 0.98 L/kg
- CL/F [27]: 1 mL/min/kg
- AUC/dose [28]: 16.9 µg·h/mL
- AUC(0-t) at 72 h [29]: 16800 ng·h/mL
- Vz [30]: 0.8 L/kg
- CL/F [31]: 1 mL/min/kg
- Activity [37]: Active
Structure (SMILES): O=C(Nc1ccc(C(F)(F)F)cc1)c1cc(Cl)cc2nc(C(F)(F)F)[nH]c12
- inhibition [2]: Active
- inhibition [3]: Active
- inhibition [6]: Active
- inhibition [7]: Active
- inhibition [8]: Active
- inhibition [11]: Active
- inhibition [12]: Active
- inhibition [13]: Active
- inhibition [16]: Active
- IC50 [22]: 320 nM
- Activity [32]: Non-Toxic
- Activity [33]: Active
- inhibition [34]: Active
- inhibition [35]: Active
- inhibition [36]: Active
- Activity [38]: inactive
- Time [39]: 24 h
- Activity [40]: Active
